Legend:
P-selectin = biological target: T1, P-selectin (Homo sapiens, UniProt P16109); assay: In vitro inhibitory activity against sialyl Lewis X expressing HL60 cell binding Selectin P; type: cell-based, HL-60
T1 sequence (P16109 whole entry): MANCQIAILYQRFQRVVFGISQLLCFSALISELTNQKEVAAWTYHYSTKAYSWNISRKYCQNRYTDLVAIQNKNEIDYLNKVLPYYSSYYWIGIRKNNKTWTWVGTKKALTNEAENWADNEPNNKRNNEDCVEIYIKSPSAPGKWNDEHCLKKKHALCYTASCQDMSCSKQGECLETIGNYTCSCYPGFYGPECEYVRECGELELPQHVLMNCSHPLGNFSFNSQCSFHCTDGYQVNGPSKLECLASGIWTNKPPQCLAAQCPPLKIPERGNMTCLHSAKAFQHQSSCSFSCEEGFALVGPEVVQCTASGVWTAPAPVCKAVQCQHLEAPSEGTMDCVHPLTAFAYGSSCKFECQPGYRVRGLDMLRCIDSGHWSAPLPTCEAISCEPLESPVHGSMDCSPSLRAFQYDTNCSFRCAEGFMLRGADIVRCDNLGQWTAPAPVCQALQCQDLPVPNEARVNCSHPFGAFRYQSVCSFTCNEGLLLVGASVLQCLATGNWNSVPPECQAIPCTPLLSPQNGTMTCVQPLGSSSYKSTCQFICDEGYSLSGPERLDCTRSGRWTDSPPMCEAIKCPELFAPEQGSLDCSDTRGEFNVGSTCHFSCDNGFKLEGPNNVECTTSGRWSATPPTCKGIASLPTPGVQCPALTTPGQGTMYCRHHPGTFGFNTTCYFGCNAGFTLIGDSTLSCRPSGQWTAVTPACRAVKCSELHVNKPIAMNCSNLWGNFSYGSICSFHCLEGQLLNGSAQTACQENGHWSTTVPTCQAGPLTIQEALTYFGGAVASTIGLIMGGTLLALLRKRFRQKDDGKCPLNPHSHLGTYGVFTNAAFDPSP

E-selectin = biological target: T2, E-selectin (Homo sapiens, UniProt P16581); assay: In vitro inhibition of HL60 (human leukemia) cell binding to human recombinant e-selectin.; type: cell-based, HL-60
T2 sequence (P16581 whole entry): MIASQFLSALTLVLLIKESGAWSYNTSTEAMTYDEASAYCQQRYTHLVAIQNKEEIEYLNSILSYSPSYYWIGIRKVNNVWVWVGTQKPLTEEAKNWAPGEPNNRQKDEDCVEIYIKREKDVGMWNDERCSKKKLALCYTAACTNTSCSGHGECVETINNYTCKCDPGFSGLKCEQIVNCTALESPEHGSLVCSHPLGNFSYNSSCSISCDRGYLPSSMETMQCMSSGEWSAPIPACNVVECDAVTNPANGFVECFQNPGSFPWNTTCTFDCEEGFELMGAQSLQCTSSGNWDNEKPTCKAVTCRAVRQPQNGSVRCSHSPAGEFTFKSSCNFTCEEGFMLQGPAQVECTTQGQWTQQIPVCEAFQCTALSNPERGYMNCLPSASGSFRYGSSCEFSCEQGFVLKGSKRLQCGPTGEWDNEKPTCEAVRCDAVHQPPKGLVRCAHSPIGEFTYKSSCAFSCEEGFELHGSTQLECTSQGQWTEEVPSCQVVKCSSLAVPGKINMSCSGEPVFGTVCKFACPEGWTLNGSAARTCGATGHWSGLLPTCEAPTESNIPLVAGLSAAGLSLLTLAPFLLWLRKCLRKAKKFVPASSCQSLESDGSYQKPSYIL
How it was run: (§1)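 Human E-selectin (lectin, EGF and two complement repeats) fused to mouse IgG was captured on anti-mouse IgG magnetic beads overnight at 4 °C. Wells were pre-blocked with 3% BSA/PBS. Compound in PBS was mixed with calcein-labelled HL60 cells (10⁷/mL, RPMI 1640 + 10% FCS) and beads (4 × 10⁶/mL) for 10 min at room temperature. Unbound cells were removed magnetically with two PBS washes, and bound cells were lysed in 1% NP40.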

[1] = biological target: T3, L-selectin (Mus musculus) (UniProt P18337); assay: In vitro inhibitory activity against sialyl Lewis X expressing HL60 cell binding to Selectin L at 3 mM concentration; conditions: HL-60
T3 sequence (whole entry): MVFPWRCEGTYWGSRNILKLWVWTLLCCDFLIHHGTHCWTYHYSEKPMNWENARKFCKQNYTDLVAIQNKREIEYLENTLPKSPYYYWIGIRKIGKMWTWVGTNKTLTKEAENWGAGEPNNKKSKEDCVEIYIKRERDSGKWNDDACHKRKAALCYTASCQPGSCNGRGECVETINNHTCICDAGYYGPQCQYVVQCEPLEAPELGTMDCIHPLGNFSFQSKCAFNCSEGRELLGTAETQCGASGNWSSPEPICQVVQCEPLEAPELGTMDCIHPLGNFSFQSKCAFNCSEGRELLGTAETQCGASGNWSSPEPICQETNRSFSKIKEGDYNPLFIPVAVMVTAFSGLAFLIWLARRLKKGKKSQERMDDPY

[2] = biological target: T4, P-selectin (Homo sapiens) (UniProt P16109); assay: In vitro inhibitory activity against sialyl Lewis X expressing HL60 cell binding Selectin P at 20 mM concentration; type: cell-based; conditions: HL-60
T4 sequence (whole entry): T1 sequence (P16109 whole entry)

[3] = biological target: T5, E-selectin (Homo sapiens) (UniProt P16581); assay: In vitro inhibitory activity against sialyl Lewis X expressing HL60 cell binding to recombinant human E-selectin at 20 mM concentration; type: cell-based; conditions: HL-60; how it was run: as §1
T5 sequence (whole entry): T2 sequence (P16581 whole entry)

[4] = biological target: T3, L-selectin (Mus musculus); assay: In vitro inhibitory activity against sialyl Lewis X expressing HL60 cell binding to Selectin L at 7 mM concentration; type: cell-based; conditions: HL-60
[5] = biological target: T3, L-selectin (Mus musculus); assay: In vitro inhibitory activity against sialyl Lewis X expressing HL60 cell binding to Selectin L at 5 mM concentration; type: cell-based; conditions: HL-60
[6] = biological target: T3, L-selectin (Mus musculus); assay: In vitro inhibitory activity against sialyl Lewis X expressing HL60 cell binding to L-selectin at 6 mM concentration; type: cell-based; conditions: HL-60
[7] = biological target: T4, P-selectin (Homo sapiens); assay: In vitro inhibitory activity against sialyl Lewis X expressing HL60 cell binding Selectin P at 25 mM concentration; type: cell-based; conditions: HL-60
[8] = biological target: T3, L-selectin (Mus musculus); assay: In vitro inhibitory activity against sialyl Lewis X expressing HL60 cell binding to Selectin L at 8 mM concentration; type: cell-based; conditions: HL-60
L-selectin = biological target: T6, L-selectin (Mus musculus, UniProt P18337); assay: In vitro inhibitory activity against sialyl Lewis X expressing HL60 cell binding Selectin L; type: cell-based, HL-60
T6 sequence (P18337 whole entry): T3 sequence (whole entry)

[9] = biological target: T3, L-selectin (Mus musculus); assay: In vitro inhibitory activity against sialyl Lewis X expressing HL60 cell binding Selectin L at 1 mM concentration; type: cell-based; conditions: HL-60
[10] = biological target: T3, L-selectin (Mus musculus); assay: In vitro inhibitory activity against sialyl Lewis X expressing HL60 cell binding to Selectin L at 6 mM concentration; type: cell-based; conditions: HL-60
[11] = biological target: T4, P-selectin (Homo sapiens); assay: In vitro inhibitory activity against sialyl Lewis X expressing HL60 cell binding Selectin P at 23 mM concentration; type: cell-based; conditions: HL-60
[12] = biological target: T3, L-selectin (Mus musculus); assay: In vitro inhibitory activity against sialyl Lewis X expressing HL60 cell binding Selectin L at 6 mM concentration; type: cell-based; conditions: HL-60
[13] = biological target: T5, E-selectin (Homo sapiens); assay: In vitro inhibitory activity against sialyl Lewis X expressing HL60 cell binding to recombinant human E-selectin at 128 mM concentration; type: cell-based; conditions: HL-60; 18 mM; in the assay text read “18 mM” for “128 mM”; how it was run: as §1
[14] = biological target: T5, E-selectin (Homo sapiens); assay: In vitro inhibitory activity against sialyl Lewis X expressing HL60 cell binding to recombinant human E-selectin at 16.3 mM concentration; type: cell-based; conditions: HL-60; how it was run: as §1
[15] = biological target: T5, E-selectin (Homo sapiens); assay: In vitro inhibitory activity against sialyl Lewis X expressing HL60 cell binding to recombinant human E-selectin at 6 mM concentration; type: cell-based; conditions: HL-60; how it was run: as §1

SMILES: Cc1ccc(OCC(=O)O)cc1-c1ccccc1O[C@H]1O[C@H](CO)[C@@H](O)[C@@H](O)[C@@H]1O
- IC50 (P-selectin): 12 mM
- IC50 (E-selectin): 20.2 mM

SMILES: O=C(O)CCC(=O)c1ccc(-c2ccccc2O[C@H]2O[C@H](CO)[C@@H](O)[C@@H](O)[C@@H]2O)cc1
- inhibition [1]: 0%
- inhibition [2]: 0%
- inhibition [3]: 40%

SMILES: Cc1ccc(O[C@H]2O[C@H](CO)[C@@H](O)[C@@H](O)[C@@H]2O)c(-c2cccc(OCC(=O)O)c2)c1
- IC50 (E-selectin): 14 mM

SMILES: Cc1cc(-c2ccccc2O[C@H]2O[C@H](CO)[C@@H](O)[C@@H](O)[C@@H]2O)cc(C)c1OCC(=O)O
- IC50 (P-selectin): 6.9 mM
- IC50 (E-selectin): 8 mM
- inhibition [4]: 0%

SMILES: O=C(O)CC[C@H](NC(=O)c1cccc(-c2ccccc2O[C@H]2O[C@H](CO)[C@@H](O)[C@@H](O)[C@@H]2O)c1)C(=O)O
- IC50 (E-selectin): 15.8 mM
- inhibition [5]: 15%

SMILES: O=S(=O)(O)CCc1cccc(-c2ccccc2O[C@H]2O[C@H](CO)[C@@H](O)[C@@H](O)[C@@H]2O)c1
- IC50 (E-selectin): 20 mM

SMILES: O=C(O)COc1ccc(-c2ccccc2O[C@H]2O[C@H](CO)[C@@H](O)[C@@H](O)[C@@H]2O)cc1
- IC50 (P-selectin): 20 mM
- IC50 (E-selectin): 6.1 mM
- inhibition [6]: 20%

SMILES: O=C(O)COc1ccccc1-c1ccccc1O[C@H]1O[C@H](CO)[C@@H](O)[C@@H](O)[C@@H]1O
- inhibition [7]: 20%
- IC50 (E-selectin): 20 mM
- inhibition [8]: 0%

SMILES: O=C(O)COc1cccc(-c2ccccc2O[C@H]2O[C@H](CO)[C@@H](O)[C@@H](O)[C@@H]2O)c1
- IC50 (L-selectin): 17 mM
- IC50 (P-selectin): 4.9 mM
- IC50 (E-selectin): 4.9 mM

SMILES: O=C(O)CCNC(=O)c1ccc(-c2ccccc2O[C@H]2O[C@H](CO)[C@@H](O)[C@@H](O)[C@@H]2O)cc1
- inhibition [9]: 0%
- IC50 (E-selectin): 36 mM

SMILES: O=C(O)CNC(=O)c1ccc(-c2ccccc2O[C@H]2O[C@H](CO)[C@@H](O)[C@@H](O)[C@@H]2O)cc1
- IC50 (E-selectin): 4.6 mM
- inhibition [2]: 0%
- inhibition [10]: 0%

SMILES: N#CCc1cccc(-c2ccccc2O[C@H]2O[C@H](CO)[C@@H](O)[C@@H](O)[C@@H]2O)c1
- IC50 (L-selectin): 1.5 mM
- IC50 (E-selectin): 7 mM
- inhibition [11]: 40%

SMILES: O=C(O)CNC(=O)c1cccc(-c2ccccc2O[C@H]2O[C@H](CO)[C@@H](O)[C@@H](O)[C@@H]2O)c1
- inhibition [12]: 0%
- inhibition [13]: 0%
- inhibition [11]: 25%

SMILES: O=C(O)CC(NC(=O)c1ccc(-c2ccccc2O[C@H]2O[C@H](CO)[C@@H](O)[C@@H](O)[C@@H]2O)cc1)C(=O)O (stereo partly specified)
- IC50 (L-selectin): 5 mM
- IC50 (P-selectin): 2 mM
- inhibition [14]: 0%

SMILES: O=C(O)C(=O)Nc1cccc(-c2ccccc2O[C@H]2O[C@H](CO)[C@@H](O)[C@@H](O)[C@@H]2O)c1
- inhibition [15]: 0%
